Test results reported in paper PMC6792223 (Chemistry of Materials, 2019).

Legend:
[1] = tested on: Human-adipose-derived stem cells (hADSCs); experiment: Live/dead assay of cells cultured on the hydrogels; assay type: cell-based; details: 4 days in culture, live/dead staining
How it was run: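 GdL-formed gels at 1:0, 4:1, 1:1, 1:4 and 0:1 PA-E3/DBS-COOH were cross-linked with 50 mM CaCl2 and PBS-washed to pH 7. hADSCs were seeded at 5000 cells/mL and cultured 4 days at 37 °C, 5% CO2, with tissue-culture plastic as reference. Stained 30 min with calcein AM (live, green) and ethidium homodimer-1 (dead, red); imaged by confocal microscopy.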

[2] = Optical appearance of the hydrogels; assay type: physicochemical; details: 10 mM gelator, gelation by GdL acidification overnight; visual
How it was run: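 Gelators at 10 mM in PBS (pH 7.4) were dissolved with 0.5 M NaOH (to pH 9), either singly or mixed at 100/0, 80/20, 50/50, 20/80 and 0/100 molar % (10 mM total). Solutions were shaken with GdL (4 mg per vial) until dissolved, then left overnight to gel.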

[3] = aqueous; cited from earlier work
[4] = target: proteinase K (Parengyodontium album, UniProt P06873); experiment: Hydrogel weight loss in proteinase K solution or PBS; assay type: in vitro ADME; details: PBS 1× without enzyme, 37 °C, 22 days
Chain of proteinase K (P06873 106-384, species assumed): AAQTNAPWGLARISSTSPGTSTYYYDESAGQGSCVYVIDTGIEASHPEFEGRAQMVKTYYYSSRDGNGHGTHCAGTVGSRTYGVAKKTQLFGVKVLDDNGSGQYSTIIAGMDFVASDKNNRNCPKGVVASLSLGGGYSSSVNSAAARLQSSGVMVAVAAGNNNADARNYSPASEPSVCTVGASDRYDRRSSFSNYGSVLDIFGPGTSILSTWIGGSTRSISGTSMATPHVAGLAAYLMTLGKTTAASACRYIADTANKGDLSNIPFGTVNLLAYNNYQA
How it was run: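 Gels (10 mM PA-E3, 10 mM DBS-COOH, or 5 mM/5 mM mixture) formed by GdL acidification, soaked 1 h in PBS, then incubated at 37 °C in proteinase K (5 mg/mL in PBS) or PBS 1× alone; solutions renewed after each weighing at intervals up to 22 days; weight loss = (Wf – Wi)/Wi × 100 versus initial weight.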

For O=C(O)c1ccc([C@@H]2OC[C@@H]3O[C@H](c4ccc(C(=O)O)cc4)O[C@H]([C@H](O)CO)[C@@H]3O2)cc1 [DBS-COOH], the “Live cell coverage of hydrogel” value ([1]; confocal imaging) was “fully covered with live cells”, the “Cell viability on hydrogel compared with PA-E3 hydrogels” value ([1]; qualitative comparison) was “more viable” and the “Optical appearance of hydrogel (transparency)” value [2] was “translucent”. For the same compound, the “pKa of the terminal carboxylic acid” value [3] was 4–5.

For “CH3-(CH2)14-CONH-VVVAAAEEE-CONH2 [PA-E3]”, the “Weight ratio of hydrogel in PBS” value [4] is given as “remained constant”, the “Optical appearance of hydrogel (transparency)” value [2] is given as “optically transparent” and the “pKa of the terminal carboxylic acid” value [3] is given as 4–5.
